Assay results: ChEMBL document CHEMBL5705886, “GSK1070916, a potent Aurora B/C kinase inhibitor with broad antitumor activity in tissue culture cells and human tumor xenograft models” (Mol Cancer Ther, 2009)
The source made the active and inactive calls. No cut-off for these calls is given here.

Legend:
[1] = tested on: OCI-AML2; assay: Antiproliferative activity against human OCI-AML2 cells assessed as inhibition of cell viability measured for 6 to 7 days by cell titer glo assay; format: functional, cell-based
Method in brief: (§1)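 Cells seeded in recommended growth medium, held overnight at 37°C in 5% CO2, then exposed to serial dilutions of inhibitor for 6–7 d. A time-zero plate was read with CellTiter-Glo at dosing. Luminescent viability read at the end. No-cell wells subtracted as background, data expressed as percent of DMSO control.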

[2] = Toxicity in SCID nude mouse xenografted with human NCI-H460 cells assessed as drug tolerance at 25 to 100 mg/kg, ip administered once daily for 5 consecutive days with 2 days off scheduled for 3 cycles measured upto 60 days; format: organism-based; settings: in vivo, 1440 h, dose 25-100 mg/kg, time < 60 day
[3] = tested on: A2780; assay: Antiproliferative activity against human A2780 cells assessed as inhibition of cell viability measured for 6 to 7 days by cell titer glo assay; format: functional, cell-based
Method in brief: (§2)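 Tumor lines plated in recommended growth media, overnight at 37°C, 5% CO2, then given serial dilutions; a T=0 plate read with CellTiter-Glo at dosing. After 6–7 d of exposure, viability read by CellTiter-Glo luminescence. No-cell wells subtracted, data expressed as % of DMSO control.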

[4] = tested on: SW1417; assay: Antiproliferative activity against human SW1417 cells assessed as inhibition of cell viability measured for 6 to 7 days by cell titer glo assay; format: functional, cell-based; method in brief: as §1
[5] = Antiproliferative activity against human MEC-1 cells assessed as inhibition of cell viability measured for 6 to 7 days by cell titer glo assay; format: functional, cell-based; settings: MEC1
Method in brief: (§3)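 Cells seeded in recommended growth medium, incubated overnight at 37°C in 5% CO2, then exposed to serial dilutions of inhibitor for 6–7 d. A parallel plate was read with CellTiter-Glo at compound addition as a T=0 value. The luminescent viability readout had no-cell background subtracted and was expressed as % of DMSO control.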

[6] = tested on: MC116; assay: Antiproliferative activity against human MC116 cells assessed as inhibition of cell viability measured for 6 to 7 days by cell titer glo assay; format: functional, cell-based; method in brief: as §3
[7] = tested on: MV4-11; assay: Antiproliferative activity against human MV4-11 cells assessed as inhibition of cell viability measured for 6 to 7 days by cell titer glo assay; format: functional, cell-based; method in brief: as §3
[8] = tested on: SUP-B15; assay: Antiproliferative activity against human SUP-B15 cells assessed as inhibition of cell viability measured for 6 to 7 days by cell titer glo assay; format: functional, cell-based; method in brief: as §1
[9] = Antiproliferative activity against human Karpas-231 cells assessed as inhibition of cell viability measured for 6 to 7 days by cell titer glo assay; format: functional, cell-based; method in brief: as §3
[10] = tested on: Toledo; assay: Antiproliferative activity against human Toledo cells assessed as inhibition of cell viability measured for 6 to 7 days by cell titer glo assay; format: functional, cell-based; method in brief: as §1
[11] = tested on: COLO 205; assay: Antitumor activity in human COLO 205 cells xenografted in nude mouse assessed as reduction in tumor growth at 25 to 100 mg/kg, ip administered once daily for 5 consecutive days with 2 days off scheduled for 2 cycles measured upto 60 days; settings: dose 25-100 mg/kg, time 60.0 day
[12] = tested on: SUD4; assay: Antiproliferative activity against human SU-DHL-4 cells assessed as inhibition of cell viability measured for 6 to 7 days by cell titer glo assay; format: functional, cell-based; method in brief: as §1
[13] = tested on: COLO 320DM; assay: Antiproliferative activity against human COLO 320DM cells assessed as inhibition of cell viability measured for 6 to 7 days by cell titer glo assay; format: functional, cell-based; method in brief: as §2
[14] = Antiproliferative activity against human Kasumi-2 cells assessed as inhibition of cell viability measured for 6 to 7 days by cell titer glo assay; format: functional, cell-based; method in brief: as §3
[15] = tested on: EM-2; assay: Antiproliferative activity against human EM-2 cells assessed as inhibition of cell viability measured for 6 to 7 days by cell titer glo assay; format: functional, cell-based; method in brief: as §2
[16] = Antiproliferative activity against human A375P cells assessed as inhibition of cell viability measured for 6 to 7 days by cell titer glo assay; format: functional, cell-based; method in brief: as §2
[17] = tested on: A549; assay: Effect on cell cycle distribution in human A549 cells assessed as decrease in 2N DNA content incubated for 24 to 72 hrs by flow cytometry based analysis; format: functional; settings: dose 2-5000 nM, time 24-72 hrs
[18] = Antiproliferative activity against human SKO-007 cells assessed as inhibition of cell viability measured for 6 to 7 days by cell titer glo assay; format: functional, cell-based; method in brief: as §1
[19] = tested on: ARH-77; assay: Antiproliferative activity against human ARH-77 cells assessed as inhibition of cell viability measured for 6 to 7 days by cell titer glo assay; format: functional, cell-based; method in brief: as §2
[20] = tested on: CA46; assay: Antiproliferative activity against human CA46 cells assessed as inhibition of cell viability measured for 6 to 7 days by cell titer glo assay; format: functional, cell-based; method in brief: as §2
[21] = target: Aurora kinase B/Inner centromere protein (Homo sapiens, UniProt Q96GD4); assay: Binding affinity to AurB/INCENP (unknown origin) assessed as inhibition constant; format: protein-complex assay
Sequence of Aurora kinase B/Inner centromere protein (Q96GD4 whole entry): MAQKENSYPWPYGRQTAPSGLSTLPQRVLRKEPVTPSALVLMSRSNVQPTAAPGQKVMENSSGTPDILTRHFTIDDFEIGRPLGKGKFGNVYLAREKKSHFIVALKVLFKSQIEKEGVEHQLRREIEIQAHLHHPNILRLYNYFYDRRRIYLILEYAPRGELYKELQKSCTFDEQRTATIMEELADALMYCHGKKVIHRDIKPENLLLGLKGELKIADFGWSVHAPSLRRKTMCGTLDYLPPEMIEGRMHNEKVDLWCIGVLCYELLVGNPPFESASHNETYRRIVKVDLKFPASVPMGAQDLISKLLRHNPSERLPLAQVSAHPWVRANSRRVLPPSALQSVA
Sequence of Aurora kinase B/Inner centromere protein (Q9NQS7 whole entry, further chain): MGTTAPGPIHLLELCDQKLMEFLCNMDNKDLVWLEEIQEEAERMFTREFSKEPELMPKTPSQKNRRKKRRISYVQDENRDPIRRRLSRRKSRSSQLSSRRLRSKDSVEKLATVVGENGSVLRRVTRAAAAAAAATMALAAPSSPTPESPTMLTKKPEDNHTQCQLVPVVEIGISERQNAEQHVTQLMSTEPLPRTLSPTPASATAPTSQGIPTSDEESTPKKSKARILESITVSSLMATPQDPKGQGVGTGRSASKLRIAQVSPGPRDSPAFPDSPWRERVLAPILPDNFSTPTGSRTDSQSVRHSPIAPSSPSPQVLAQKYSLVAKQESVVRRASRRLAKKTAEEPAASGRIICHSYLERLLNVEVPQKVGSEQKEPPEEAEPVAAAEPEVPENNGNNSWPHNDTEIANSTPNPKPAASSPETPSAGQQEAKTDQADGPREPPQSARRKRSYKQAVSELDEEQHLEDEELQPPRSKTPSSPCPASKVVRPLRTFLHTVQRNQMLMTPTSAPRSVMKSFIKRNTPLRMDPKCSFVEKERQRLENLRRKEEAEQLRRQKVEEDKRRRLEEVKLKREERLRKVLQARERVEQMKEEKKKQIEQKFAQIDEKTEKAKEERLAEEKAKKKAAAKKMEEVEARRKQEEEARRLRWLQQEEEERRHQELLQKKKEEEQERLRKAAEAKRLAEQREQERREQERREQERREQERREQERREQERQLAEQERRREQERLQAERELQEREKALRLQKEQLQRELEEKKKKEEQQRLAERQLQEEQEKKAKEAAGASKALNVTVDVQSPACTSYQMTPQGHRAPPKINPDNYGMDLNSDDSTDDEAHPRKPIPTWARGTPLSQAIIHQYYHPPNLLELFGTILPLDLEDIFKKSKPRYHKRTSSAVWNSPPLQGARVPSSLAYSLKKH

[22] = Antiproliferative activity against human Tanoue cells assessed as inhibition of cell viability measured for 6 to 7 days by cell titer glo assay; format: functional, cell-based; method in brief: as §1
[23] = Antiproliferative activity against human TO 175.T cells assessed as inhibition of cell viability measured for 6 to 7 days by cell titer glo assay; format: functional, cell-based; method in brief: as §1
[24] = tested on: A549; assay: Antitumor activity in human A549 cells xenografted in nude mouse assessed as reduction in tumor growth at 25 to 100 mg/kg, ip administered once daily for 5 consecutive days with 2 days off scheduled for 3 cycles measured upto 60 days; settings: dose 25-100 mg/kg, time <= 60.0 day
[25] = tested on: RPMI-8226; assay: Antiproliferative activity against human RPMI-8226 cells assessed as inhibition of cell viability measured for 6 to 7 days by cell titer glo assay; format: functional, cell-based; method in brief: as §1
[26] = tested on: COLO 205; assay: Induction of apoptosis in human COLO 205 cells assessed as caspase-3 cleavage at 10 nmol/L incubated for 24 hrs by Western blot analysis; format: functional, cell-based
[27] = tested on: SW-620; assay: Antiproliferative activity against human SW620 cells assessed as inhibition of cell viability measured for 6 to 7 days by cell titer glo assay; format: functional, cell-based; method in brief: as §1
[28] = Antiproliferative activity against human MV-522 cells assessed as inhibition of cell viability measured for 6 to 7 days by cell titer glo assay; format: functional, cell-based; settings: MV522; method in brief: as §3
[29] = Toxicity in SCID nude mouse xenografted with human HCT-116 cells assessed as drug tolerance at 25 to 100 mg/kg, ip administered once daily for 5 consecutive days with 2 days off scheduled for 3 cycles measured upto 60 days; format: organism-based; settings: in vivo, 1440 h, dose 25-100 mg/kg, time < 60 day
[30] = tested on: KU812 cell line; assay: Antiproliferative activity against human KU812 cell line assessed as inhibition of cell viability measured for 6 to 7 days by cell titer glo assay; format: functional, cell-based; method in brief: as §3

CCn1cc(-c2ccnc3[nH]c(-c4cccc(CN(C)C)c4)cc23)c(-c2ccc(NC(=O)N(C)C)cc2)n1 [GSK-1070916]
EC50 [1]: 4 nM
Activity [2]: Non-Toxic
EC50 [3]: 5 nM
EC50 [4]: 19 nM
EC50 [5]: 10 nM
EC50 [6]: 8 nM
EC50 [7]: 7 nM
EC50 [8]: 2 nM
EC50 [9]: 3 nM
EC50 [10]: 15 nM
Activity [11]: inactive
EC50 [12]: 5 nM
EC50 [13]: 96 nM
EC50 [14]: 6 nM
EC50 [15]: 4 nM
EC50 [16]: 7 nM
Activity [17]: Active
EC50 [18]: 352 nM
EC50 [19]: 15 nM
EC50 [20]: 5 nM
Ki [21]: 0.39 nM
EC50 [22]: 1480 nM
EC50 [23]: 54 nM
Activity [24]: Active
EC50 [25]: 11 nM
Activity [26]: Active
EC50 [27]: 8 nM
EC50 [28]: 13 nM
Activity [29]: Non-Toxic
EC50 [30]: 8 nM
